Test results published in publication PMC12065821 (Scientific Reports, 2025).
Where a SMILES comes first, the peptide text is derived from it. Bridges are numbered along the chain shown (N, C = ends). [ ]: non-standard residue; d: D form. The star is where a group is joined. Heptanoyl(6-Me) = CC(C)CCCCC(=O)*; Dab = NCC[C@H](N)C(=O)O

Columns and labels:
[1] = Plasma PK of CMS/CMS-E2 and formed colistin/colistin B; type: in vivo, rats; conditions: rat plasma, LC-MS/MS, NCA, mean ± SD
How it was run: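 Male Sprague-Dawley rats were dosed once i.p. in saline, and serial jugular-vein blood was taken before and after dosing. Blood was heparinised (1%), spun at 4,982 × g for 10 min at 4 °C, and plasma stored at −70 °C. Plasma (40 µL) went through WCX solid-phase extraction with polymyxin B1 internal standard, then LC-MS/MS. Prodrug was total (acid-hydrolysed) minus free analyte. […] Values are mean ± SD, compared by Wilcoxon rank sum.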

[2] = Kidney PK of CMS/CMS-E2 and formed colistin/colistin B; type: in vivo, rats; conditions: for Kp: kidney (cortex) / plasma, colistin/colistin B; for Tmax formed colistin/colistin B in kidneys / Cmax formed colistin/colistin B in kidneys / AUC0-inf CMS/CMS-E2 in kidneys / Tmax CMS/CMS-E2 in kidneys / t1/2 CMS/CMS-E2 in kidneys / Cmax CMS/CMS-E2 in kidneys: rat kidney cortex, LC-MS/MS; for Tmax formed colistin/colistin B in kidneys / AUC0-inf CMS/CMS-E2 in kidneys / Tmax CMS/CMS-E2 in kidneys / t1/2 CMS/CMS-E2 in kidneys: NCA; for Cmax formed colistin/colistin B in kidneys / Cmax CMS/CMS-E2 in kidneys: mean ± SD
How it was run: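 Male Sprague-Dawley rats (300 ± 15 g) got one i.p. dose in saline. At each sampling time rats were anaesthetised with tiletamine-zolazepam (40 mg/kg) and killed, and the left kidney was frozen at −70 °C. Kidney cortex was homogenised in saline (1:10 m/v, 1% BSA). Samples went through WCX solid-phase extraction with polymyxin B1 internal standard, then LC-MS/MS. Prodrug was calculated as total (after […] sulfuric acid hydrolysis) minus free colistin/colistin B. Parameters came from non-compartmental analysis.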

[3] = PK-TD model, PK component; type: in vivo; conditions: rats, single i.p. CMS-E2 40 mg/kg CBA, one-compartment PK-TD model, mean ± SD
How it was run: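 Plasma prodrug and formed colistin/colistin B concentrations after i.p. dosing were fitted by a compartmental model. The final model used one compartment each for prodrug and formed drug, a conversion rate constant, and linear first-order total clearance from both. Fit was judged by R², AIC, BIC and visual inspection. Estimates are mean ± SD.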

[4] = test system: rats; assay: Regression of kidney colistin/colistin B concentrations against CR, BUN, SQS; type: in vivo; conditions: 95% CI
[5] = cited from earlier work
[6] = cited from earlier work; remark: listed apart in the source
[7] = test system: rats; assay: Kidney injury biomarkers: plasma CR and BUN; type: in vivo; conditions: rat plasma, mean ± SD
How it was run: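 Rats (male Sprague-Dawley) received one i.p. injection in saline, with a saline control group. Plasma came from serial heparinised jugular-vein samples, plus blood taken at sacrifice in a second cohort. Creatinine and blood urea nitrogen were measured on an automatic biochemical analyser. Peak levels and times to peak were taken from the time profiles and given as mean ± SD.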

[8] = test system: rats; assay: Renal histological examination; type: in vivo; conditions: rat kidney; for maximal SQS: mean ± SD, SD
[9] = test system: rats; assay: PK-TD model, TD component; type: in vivo; conditions: i.p., mean ± SD
How it was run: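 Plasma creatinine and BUN time courses were linked to plasma colistin/colistin B through an indirect hypothetical effect compartment. K_e is the rate constant from the central to the effect compartment. The effect was linear: E = E₀ + S·C_e, with E₀ the pre-dose baseline. T_lag was calculated as 1/K_e. Fit was judged by R², AIC, BIC and visual inspection. Parameters are mean ± SD.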

[10] = test system: rats; assay: Maximal tolerability dose; type: in vivo; conditions: intraperitoneal
[11] = single i.p. CMS or CMS-E2 20 mg/kg CBA
[12] = single i.p. CMS-E2 40 mg/kg CBA
[13] = single i.p. CMS or CMS-E2 20 mg/kg CBA, SD
[14] = single i.p. CMS-E2 40 mg/kg CBA, SD
[15] = rats, single i.p. CMS or CMS-E2 20 mg/kg CBA

Compound: CC(C)CCCCC(=O)N[C@@H](CCN)C(=O)N[C@H](C(=O)N[C@@H](CCN)C(=O)N[C@H]1CCNC(=O)[C@H]([C@@H](C)O)NC(=O)[C@H](CCN)NC(=O)[C@H](CCN)NC(=O)[C@H](CC(C)C)NC(=O)[C@@H](CC(C)C)NC(=O)[C@H](CCN)NC1=O)[C@@H](C)O [colistin B] ({Heptanoyl(6-Me)}-[Dab]T[Dab][Dab][Dab][dL]L[Dab][Dab]T; lactam 4-C)
- AUC0-inf formed colistin/colistin B in plasma [1, 11]: 4140 ± 1260 ng·h/mL
- Cmax formed colistin/colistin B in plasma [1, 11]: 1140 ± 217 ng/mL
- Tmax formed colistin/colistin B in plasma [1, 11]: 1.67 ± 0.471 h
- t1/2 formed colistin/colistin B in plasma [1, 11]: 1.22 ± 0.313 h
- AUC0-inf formed colistin/colistin B in plasma [1, 12]: 35500 ± 23900 ng·h/mL
- Cmax formed colistin/colistin B in plasma [1, 12]: 7080 ± 2770 ng/mL
- Tmax formed colistin/colistin B in plasma [1, 12]: 4.71 ± 0.881 h
- t1/2 formed colistin/colistin B in plasma [1, 12]: 2.13 ± 0.827 h
- Kp ([2]; male, Sprague-Dawley, rat, ip, 20 mg/kg CBA, Kidney/plasma ratio of AUC0-inf, rats, single i.p. CMS or CMS-E2 20 mg/kg CBA): 19.7
- Kp ([2]; male, Sprague-Dawley, rat, ip, 40 mg/kg CBA, Kidney/plasma ratio of AUC0-inf, rats, single i.p. CMS-E2 40 mg/kg CBA): 39.6
- Kp ([2]; male, Sprague-Dawley, rat, ip, 40 mg/kg CBA, Kidney/plasma ratio of Cmax, rats, single i.p. CMS-E2 40 mg/kg CBA): 20.1
- tissue level at time at 8 h ([2]; male, Sprague-Dawley, rat, kidney cortex, ip, 20 mg/kg CBA, SD): 4860 ± 2360 ng/g
- tissue level at time at 24 h ([2]; male, Sprague-Dawley, rat, kidney cortex, ip, 40 mg/kg CBA, SD): 11500 ± 1740 ng/g
- Tmax formed colistin/colistin B in kidneys [2, 11]: 4 h
- Cmax formed colistin/colistin B in kidneys [2, 13]: 17.6 ± 6.79 µg/g
- Tmax formed colistin/colistin B in kidneys [2, 12]: 10 h
- Cmax formed colistin/colistin B in kidneys [2, 14]: 148 ± 32.8 µg/g
- Kidney/plasma ratio of Cmax, colistin/colistin B [2, 15]: 15.4
- CLcolistin/colistin B (total body clearance) [3]: 1.89 ± 0.809 mL/min/kg
- regression coefficient between kidney concentration and SQS ([4]; ordered logistic regression): 0.03
- regression coefficient between kidney concentration and contemporaneous BUN ([4]; simple linear regression): 0.08
- regression coefficient between kidney concentration and contemporaneous CR ([4]; simple linear regression): 1.58
- plasma protein binding [5]: 41.7 ± 12.4%
- clearance after the colistin sulfate [6]: 5.2 ± 0.4 mL/min/kg
- clearance relative to colistin [6]: almost half
- clearance when administered as a single component [6]: 3.05 ± 0.62 mL/min/kg

Compound: Colistin B methanesulphonate [CMS-E2]
- AUC0-inf CMS/CMS-E2 in plasma [1, 11]: 37200 ± 10500 ng·h/mL
- CL/F CMS/CMS-E2 [1, 11]: 9.90 ± 3.34 mL/min/kg
- Cmax CMS/CMS-E2 in plasma [1, 11]: 19100 ± 4500 ng/mL
- Tmax CMS/CMS-E2 in plasma [1, 11]: 0.500 ± 0.00 h
- Vd/F CMS/CMS-E2 [1, 11]: 0.464 ± 0.108 L/kg
- t1/2 CMS/CMS-E2 in plasma [1, 11]: 0.573 ± 0.16 h
- AUC0-inf CMS/CMS-E2 in plasma [1, 12]: 226000 ± 125000 ng·h/mL
- CL/F CMS/CMS-E2 [1, 12]: 4.18 ± 2.56 mL/min/kg
- Cmax CMS/CMS-E2 in plasma [1, 12]: 50900 ± 23500 ng/mL
- Tmax CMS/CMS-E2 in plasma [1, 12]: 1.75 ± 0.433 h
- Vd/F CMS/CMS-E2 [1, 12]: 0.497 ± 0.278 L/kg
- t1/2 CMS/CMS-E2 in plasma [1, 12]: 1.57 ± 0.522 h
- AUC0-inf CMS/CMS-E2 in kidneys [2, 11]: 289 µg·h/g
- Tmax CMS/CMS-E2 in kidneys [2, 11]: 2 h
- t1/2 CMS/CMS-E2 in kidneys [2, 11]: 0.56 h
- Cmax CMS/CMS-E2 in kidneys [2, 13]: 105 ± 25.3 µg/g
- AUC0-inf CMS/CMS-E2 in kidneys [2, 12]: 2496 µg·h/g
- Tmax CMS/CMS-E2 in kidneys [2, 12]: 4 h
- t1/2 CMS/CMS-E2 in kidneys [2, 12]: 2.02 h
- Cmax CMS/CMS-E2 in kidneys [2, 14]: 379 ± 85.5 µg/g
- Kidney/plasma ratio of Cmax, CMS/CMS-E2 [2, 15]: 5.50
- Kidney/plasma ratio of Cmax, CMS/CMS-E2 ([2]; rats, single i.p. CMS-E2 40 mg/kg CBA): 7.44
- peak BUN level [7, 11]: 12.4 ± 5.21 mmol/L
- peak CR level [7, 11]: 33.4 ± 3.44 µmol/L
- time of peak BUN [7, 11]: 6.00 ± 0.00 h
- time of peak CR level [7, 11]: 4.67 ± 1.89 h
- peak BUN level [7, 12]: 23.0 ± 5.59 mmol/L
- peak CR level [7, 12]: 104 ± 40.4 µmol/L
- time of peak BUN [7, 12]: 11.1 ± 3.00 h
- time of peak CR level [7, 12]: 8.86 ± 3.18 h
- histological lesions during the first 2 h ([8]; PAS stain, single i.p. CMS or CMS-E2 20 mg/kg CBA): No obvious histological lesion
- maximal SQS [8, 11]: 0.667 ± 0.577
- histological damage at time points other than 4 h ([8]; single i.p. CMS-E2 20 mg/kg CBA): no obvious damage was observed
- recovery of histological damage at 24 h [8, 12]: all damage was completely recovered
- maximal SQS [8, 12]: 2.33 ± 1.16
- CLCMS/CMS-E2 (total body clearance) [3]: 3.20 ± 1.74 mL/min/kg
- Ka CMS/CMS-E2 (absorption rate) [3]: 0.673 ± 0.208 h⁻¹
- V (volume of distribution) [3]: 0.291 ± 0.105 L/kg
- S (slope between colistin/colistin B concentration in effect compartment and CR) ([9]; E = E0 + S·Ce): 13.0 ± 3.52 mmol/g
- Ke (rate from colistin/colistin B central compartment to effect compartment), BUN ([9]; indirect link PK-TD model, effect = BUN): 0.182 ± 0.164 h⁻¹
- Ke (rate from colistin/colistin B central compartment to effect compartment), CR ([9]; indirect link PK-TD model, effect = plasma CR): 0.814 ± 0.524 h⁻¹
- Tlag (lag time), BUN ([9]; reciprocal of Ke, effect = BUN): 11.9 ± 9.46 h
- Tlag (lag time), CR ([9]; reciprocal of Ke, effect = plasma CR): 1.83 ± 1.05 h
- maximal tolerability dose [10]: 40 mg/kg CBA
